Experimental data: BindingDB's records for doi:10.1016/j.ejmech.2010.04.038 (B.V. Patel Pharmaceutical Education and Research …, 2010)

Biological target: Transcription factor Jun (Homo sapiens, UniProt P05412)
Assay: Inhibition of AP1 expressed in HEK293 cells assessed as inhibition of PMA-induced transcriptional activation treated 24 hrs before PMA challenge by luciferase reporter gene assay
Outline: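 Six-point dose response […] and rising in ½-log steps, screened as in the primary reporter assay. IC50 calculated from the dose-response data.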

Sequence of Transcription factor Jun (P05412 whole entry): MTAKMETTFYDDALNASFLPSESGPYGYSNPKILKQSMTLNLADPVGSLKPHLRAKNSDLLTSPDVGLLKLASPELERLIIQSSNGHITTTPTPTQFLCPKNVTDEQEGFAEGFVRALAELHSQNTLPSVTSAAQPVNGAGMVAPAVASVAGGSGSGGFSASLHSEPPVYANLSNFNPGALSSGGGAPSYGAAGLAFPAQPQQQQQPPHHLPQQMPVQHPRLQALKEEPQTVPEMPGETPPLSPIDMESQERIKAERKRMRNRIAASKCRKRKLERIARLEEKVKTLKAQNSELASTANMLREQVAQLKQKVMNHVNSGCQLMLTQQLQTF

| IC50 [µM] | SMILES |
| --- | --- |
| 14 | COc1ccc(-n2c(-c3sc(Nc4ccc(Cl)cc4)nc3-c3ccccc3)nc3ccccc3c2=O)cc1 [2-[2-(4-Chloro-phenylamino)-4-phenyl-thiazol-5-yl]-3-(4-methoxy-phenyl)-3H quinazolin-4-one] |
| > 500 | CNc1nc(-c2ccccc2)c(-c2nc3ccccc3c(=O)n2-c2ccc(Cl)cc2)s1 [3-(4-Chloro-phenyl)-2-(2-methylamino-4-phenyl-thiazol-5-yl)-3H-quinazolin-4-one] |
| 4.3 | O=c1c2ccccc2nc(-c2sc(Nc3ccc(Cl)cc3)nc2-c2ccccc2)n1-c1ccc(Cl)cc1 [3-(4-Chloro-phenyl)-2-[2-(4-chloro-phenylamino)-4-phenyl-thiazol-5-yl]-3H-quinazolin-4-one] |
| 5.7 | CCOC(=O)Nc1nc(-c2ccccc2)c(-c2nc3ccccc3c(=O)n2-c2ccccc2)s1 [[5-(4-Oxo-3-phenyl-3,4-dihydro-quinazolin-2-yl)-4-phenylthiazol-2-yl]-carbamic acid ethyl ester] |

| SMILES | IC50 [µM] |
| --- | --- |
| CNc1nc(C)c(-c2nc3ccccc3c(=O)n2-c2ccc(Cl)cc2)s1 [3-(4-Chloro-phenyl)-2-(4-methyl-2-methylamino-thiazol-5-yl)-3H-quinazolin-4-one] | 3 |
| CCOC(=O)Nc1nc(C)c(-c2nc3ccccc3c(=O)n2-c2ccc(Cl)cc2)s1 [{5-[3-(4-Chloro-phenyl)-4-oxo-3,4-dihydro-quinazolin-2-yl]-4-methyl-thiazol-2-yl}-carbamic acid ethyl ester] | 10 |
